Source: PubChem (several laboratories)
An excerpt weighted towards active compounds, which were near 3.2% of everything screened.
MEKK3 PB1 HTS = MEKK3-MEK5 PB1 interaction, increase or decrease; binding response (% of control), % at 10 µM; actives 1.4% (n = 290,000); bead-based flow cytometry, Alexa488-MEK5 binding to MEKK3; actives lie on both sides; 0 = blocked by unlabeled MEK5, 100 = vehicle; Q99759;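 active means binding response more than 3 SD above or below the average of its plate-row segment, actives on both sides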;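 further: Alexa488 bead fluorescence after subtracting the streptavidin-only scavenger bead signal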
UBC13 polyUb = blocks human UBC13 polyubiquitin chain formation. P61088. TR-FRET. inhibition, % at 20 µM. actives 0.47% (n = 330,000); in the data active means inhibition above about 45%, passing the limit was not always enough
Target sequence (P61088 whole entry, looked up): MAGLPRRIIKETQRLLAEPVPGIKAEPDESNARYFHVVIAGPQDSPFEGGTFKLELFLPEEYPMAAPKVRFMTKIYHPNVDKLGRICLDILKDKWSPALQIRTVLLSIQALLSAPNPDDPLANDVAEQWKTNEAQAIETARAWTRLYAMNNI
MEKK2wt PB1 HTS = raises or lowers MEK5 binding to wildtype human MEKK2 PB1 domain | bead flow cytometry, Alexa488-MEK5 binding to MEKK2 WT; actives lie on both sides | binding response (% of control), % at 10 µM | actives 1.1% (n = 290,000); in the data active means binding response below about 67% or above about 130%
Apaf1 inhib = inhibitors of human Apaf-1 apoptosome | reconstituted apoptosome caspase-3 activity, DEVD-Rh110 fluorescence | inhibition, % at 20 µM | actives 0.71% (n = 330,000); active means inhibition of at least 40% at 20 µM
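Material: reconstituted apoptosome with Apaf-1, cytochrome c, caspase-9, procaspase-3, dATP / Buffer or medium: pH 7.5 Hepes buffer with CHAPS, BSA, DTT / Also added: cytochrome c with DEVD-Rh110 / Schedule: compound with Apaf-1, dATP, procaspase-3 30 min, then 50 min reaction, room temperature / Technique: rhodamine 110 fluorescence at Ex 480/Em 540 nm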
Pemphigus Ab inh = blocks pemphigus antibody binding to human desmoglein-3; actives 0.48% (n = 310,000); DSG3-coupled beads, scFv-anti-DSG3-GFP binding, flow cytometry; hits give low values; AID 588358; binding (percent of control), % at 10 µM;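 active means binding more than 3 SD below its plate's average and above zero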;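 further: hits lower antibody fragment binding to DSG3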
MEKK2 mut-MEK5 = signal of MEK5 binding to mutant human MEKK2 PB1 domain | bead flow cytometry, Alexa488-MEK5 binding to MEKK2 mutant | percent response, % at 10 µM | actives 0.35% (n = 290,000); in the data active means percent response above about 24%, passing the limit was not always enough
Casp3 UBC13 ctr = counter-screen for UBC13 inhibitors: human caspase-3 inhibition. shares compounds with UBC13 polyUb. Recombinant caspase-3, Caspase-Glo 3/7 luminescence, 60 min. inhibition, % at 20 µM. actives 4% (n = 1,400);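 active means mean inhibition across replicates above about 26%, limit read from the data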
Target sequence (P42574 whole entry, looked up): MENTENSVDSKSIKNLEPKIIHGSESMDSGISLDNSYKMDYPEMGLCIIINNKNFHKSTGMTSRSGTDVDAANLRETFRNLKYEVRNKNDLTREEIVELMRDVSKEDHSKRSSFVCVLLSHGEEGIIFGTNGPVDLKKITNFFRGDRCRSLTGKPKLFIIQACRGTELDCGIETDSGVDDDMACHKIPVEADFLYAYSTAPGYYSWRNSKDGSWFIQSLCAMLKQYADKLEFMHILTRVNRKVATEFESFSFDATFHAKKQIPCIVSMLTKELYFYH
UBC13 confirm = human UBC13 polyubiquitin inhibition, confirmed; shares compounds with UBC13 polyUb; UBC13 polyubiquitination, TR-FRET, biochemical; inhibition, % at 10 µM; actives 68% (n = 1,400); AID 488859; in the data active means inhibition above about 45%
Numbers stand for hits; n = inactive; x = no result given.

SMILES	MEKK3 PB1 HTS	UBC13 polyUb	MEKK2wt PB1 HTS	Apaf1 inhib	Pemphigus Ab inh	MEKK2 mut-MEK5	Casp3 UBC13 ctr	UBC13 confirm
S=C(NCCc1cccc(Cl)c1)NC1CCCCC1	n	n	n	n	n	n	x	x
CC(=O)C[C@H](O)CC(=O)[C@H]1OC(=O)[C@H](C)C/C=C\Cc2ccccc21	x	n	x	n	n	x	x	x
CC1CCN(CCNC(=O)c2ccc3c(=O)n(Cc4ccc(Cl)cc4)c(=S)[nH]c3c2)CC1	n	45.3	175.0	n	x	39.0	n	60.9
Cc1ccc(-c2[nH]c3cc(C(=O)NCCCn4ccnc4)ccc3c(=O)c2O)cc1	n	46.5	n	n	x	n	n	n
CCOc1ccc(NC2=CC(=O)C(=O)c3ccccc32)cc1	x	x	x	x	n	x	x	x
Cc1cc(C)c2c(=O)[nH][nH]c2n1	x	x	x	x	n	x	x	x
COc1ccc(CC(=O)N[C@@H]2c3cc(OC)c(OC)cc3C[C@H]2O)cc1	x	x	x	n	n	x	x	x
Cc1ccc(NC(=O)CCn2c(=O)[nH]c3ccsc3c2=O)cc1	n	n	n	n	n	n	x	x
CCC1(CC)Cc2ccccc2-c2[nH]c(=S)[nH]c(=O)c21	x	59	x	n	n	x	n	n
CCOc1ccccc1C(=O)OCC(=O)Nc1cc(S(=O)(=O)N2CCOCC2)ccc1C	x	n	x	n	n	x	x	x
O=C(COC(=O)c1c[nH]c(=O)[nH]c1=O)Nc1cccc([N+](=O)[O-])c1	x	66	x	n	x	x	n	76
COc1ccccc1NS(=O)(=O)c1cccc(C(=O)N/N=C/c2c(CO)cnc(C)c2O)c1	x	72.3	x	n	n	x	n	n
COC(=O)C1=C(NC(=O)c2cccs2)CCS1	n	x	n	x	x	n	x	x
CN1CCN(CCCNC(=O)c2cn(C3CCCCC3)c(=O)c3c2c2ccccc2n3C)CC1	n	64.4	n	n	n	n	n	63.5
C#CCOCCOCCOCCNc1nc(N2CCN(C(=O)CCCCCCCCCCNC(=O)[C@@H](CCSC)n3cc(CCO)nn3)CC2)nc(N2CCN(C(=O)CCCCCCCCCCNC(=O)[C@H]([C@@H](C)CC)n3cc(CCCCN=C(N)N)nn3)CC2)n1	x	125.0	x	64.2	n	x	n	124.1
O=C(NCCCN1CCOCC1)c1ccc2c(=O)n(Cc3cccc(Br)c3)c(=S)[nH]c2c1	n	48.6	n	n	x	n	n	59.8
NCCCCc1ccc2ccc3cccc4ccc1c2c34	x	48.9	x	n	n	x	n	84.9
COc1ccc(-c2c(-c3ccc(C#N)cc3)oc(=O)c3cc(OC)c(OC)cc23)cc1	x	45	x	n	n	x	n	n
COc1cc(OC)c2ccc(=O)oc2c1C(CCN1CCCC(C)C1)c1ccc(N(C)C)cc1 (stereo unspecified)	n	n	n	n	n	n	x	x
Cc1ccc(OCC(=O)c2cc(C)n(Cc3cccs3)c2C)c([N+](=O)[O-])n1	n	n	n	n	n	n	x	x
C[C@H](CO)N1C[C@H](C)[C@@H](CN(C)S(C)(=O)=O)Oc2ccc(NC(=O)NC3CCCCC3)cc2C1=O	x	n	x	n	n	x	x	x
CCOC(=O)c1ccc(NC(=O)c2nc[nH]c2C(=O)NCC(=O)OC(C)(C)C)cc1	n	51.7	n	n	n	n	n	n
COc1ccccc1NC(=O)CNC(=O)CC12CC3CC(CC(C3)C1)C2	x	80	x	n	n	x	n	79
CCOC(=O)c1ccc2c(c1)nc(SC(C)C(=O)NCC1CCCO1)n2CC (stereo unspecified)	x	n	x	n	n	x	x	x
CC(=O)c1ccc(NS(=O)(=O)c2ccccc2)cc1	n	n	n	n	n	n	x	x
SMILES	MEKK3 PB1 HTS	UBC13 polyUb	MEKK2wt PB1 HTS	Apaf1 inhib	Pemphigus Ab inh	MEKK2 mut-MEK5	Casp3 UBC13 ctr	UBC13 confirm
CCOC(=O)c1c(NC(C)=O)sc2c(OCC(O)CNC(C)(C)C)c(Br)ccc12 (stereo unspecified)	n	46	n	n	n	n	n	74
CCOC(=O)c1ccc(NC(=O)c2nc[nH]c2C(=O)NC2CCN(C(=O)OC(C)(C)C)CC2)cc1	n	92.2	n	n	n	n	n	91.9
O=c1[nH]c(C2CCCN(S(=O)(=O)c3ccccc3)C2)nc2c1nnn2Cc1ccccc1Br (stereo unspecified)	n	n	n	n	n	n	x	x
O=C1NC(=O)C2(Br)Nc3ccc(Br)cc3C(=O)C2N1 (stereo unspecified)	x	x	x	x	n	x	x	x
CCS(=O)(=O)Nc1cccc(C2=NN(S(=O)(=O)c3ccc(C)cc3)C(c3cccs3)C2)c1 (stereo unspecified)	n	n	n	n	n	n	x	x
COc1cc2c(cc1NC(=O)c1cc(-c3cccnc3)nc3ccc(C)cc13)oc1ccccc12	n	n	n	n	n	n	x	x
Cc1ccc(Oc2nnc(-c3ccc(C)cc3)c3ccccc23)cc1	n	n	n	n	n	n	x	x
CC(C)(C)NCc1cc(Br)ccc1OCc1cccs1	n	66	n	n	n	n	n	n
Cn1c(SCC(=O)c2ccccc2)ncc(C(=O)Nc2ccccc2)c1=O	x	57.1	x	n	n	x	94.8	53.0
